# In the library only some 4.1% were active in any assay of this set; here they are far more common.
# KCNK9 block: inhibitors of human KCNK9 two-pore domain potassium channel | B-score at 10 µM | 310,000 tested, 1.2% active | AID 488922 | HEK293 KCNK9, FluxOR thallium flux fluorescence; stronger effect = lower value;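 active = ratio B-score over 3 SD below the library mean, with starting fluorescence within 5 SD of its mean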;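 note: negative B-score means less thallium flux so channel inhibition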
# KCNQ1 inh: blocks the human KCNQ1 potassium channel | P51787 | CHO-K1 KCNQ1, FluxOR thallium flux fluorescence; stronger effect = higher value | B-score at 10 µM | 310,000 tested, 1.3% active | AID 2642;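 active = compounds whose thallium flux B-score, printed positive for inhibition, exceeds three library SD while starting fluorescence stays within three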;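 note: channel opened by potassium depolarization with thallium stimulus after 20 min compound exposure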
# KCNK3 inh: human KCNK3 channel inhibition, primary screen; O14649; CHO-KCNK3 thallium flux, FluxOR fluorescence; stronger effect = lower value; B-score at 10 µM; 340,000 tested, 0.84% active; AID 602410;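 active = B-score under library mean minus 4 SD, starting fluorescence ratio at most library mean plus 5 SD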;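 note: more negative B-score means stronger inhibition of thallium flux through KCNK3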
# hERG rescue: compounds protecting human hERG from proarrhythmic drug block; activation (rescue from dofetilide block), less the hit threshold, % at 10 µM; AID 1511; CHO-hERG, FluxOR thallium flux, dofetilide IC70 present; 310,000 tested, 0.51% active; Q12809;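 active = activation above the mean of controls blocked by dofetilide plus 5 SD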;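 note: thallium influx through hERG after potassium depolarization seen as dye fluorescence rise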
# KCNQ1 pot: potentiators or activators of human KCNQ1 potassium channel. 310,000 tested, 0.35% active. P51787. CHO-K1 KCNQ1, thallium flux FluxOR fluorescence; stronger effect = higher value. B-score at 10 µM;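 active = fluorescence ratio B-score, a plate-corrected score, at least three library SD, with initial intensity B-score within 5 SD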
#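 System: CHO-K1 cells stably expressing KCNQ1 / Medium: assay buffer for compound exposure, DMSO matched across wells / Reagent: thallium- and potassium-containing depolarizing buffer / Compound: one concentration, matched DMSO / Incubation: 20 min compound pretreatment at room temperature / Measured by: kinetic FluxOR fluorescence, 10 s baseline plus 110 s post-stimulus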
# KCC2 mod: modulators of human KCC2 chloride dependent transport; Q9H2X9; KCC2 cells, thallium flux FluoZin-2 fluorescence; B-score of Tl+ flux slope (higher = more flux/activation; lower = inhibition) at 10 µM; 190,000 tested, 2.2% active; AID 1456;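 active = thallium flux slope and its plate-corrected score both differing from the plate sample mean at a set confidence after two filtering rounds, in either direction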;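 note: slope of fluorescence scaled to starting intensity during 10 to 20 s after thallium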
# Target sequence (Q9H2X9 whole entry, looked up): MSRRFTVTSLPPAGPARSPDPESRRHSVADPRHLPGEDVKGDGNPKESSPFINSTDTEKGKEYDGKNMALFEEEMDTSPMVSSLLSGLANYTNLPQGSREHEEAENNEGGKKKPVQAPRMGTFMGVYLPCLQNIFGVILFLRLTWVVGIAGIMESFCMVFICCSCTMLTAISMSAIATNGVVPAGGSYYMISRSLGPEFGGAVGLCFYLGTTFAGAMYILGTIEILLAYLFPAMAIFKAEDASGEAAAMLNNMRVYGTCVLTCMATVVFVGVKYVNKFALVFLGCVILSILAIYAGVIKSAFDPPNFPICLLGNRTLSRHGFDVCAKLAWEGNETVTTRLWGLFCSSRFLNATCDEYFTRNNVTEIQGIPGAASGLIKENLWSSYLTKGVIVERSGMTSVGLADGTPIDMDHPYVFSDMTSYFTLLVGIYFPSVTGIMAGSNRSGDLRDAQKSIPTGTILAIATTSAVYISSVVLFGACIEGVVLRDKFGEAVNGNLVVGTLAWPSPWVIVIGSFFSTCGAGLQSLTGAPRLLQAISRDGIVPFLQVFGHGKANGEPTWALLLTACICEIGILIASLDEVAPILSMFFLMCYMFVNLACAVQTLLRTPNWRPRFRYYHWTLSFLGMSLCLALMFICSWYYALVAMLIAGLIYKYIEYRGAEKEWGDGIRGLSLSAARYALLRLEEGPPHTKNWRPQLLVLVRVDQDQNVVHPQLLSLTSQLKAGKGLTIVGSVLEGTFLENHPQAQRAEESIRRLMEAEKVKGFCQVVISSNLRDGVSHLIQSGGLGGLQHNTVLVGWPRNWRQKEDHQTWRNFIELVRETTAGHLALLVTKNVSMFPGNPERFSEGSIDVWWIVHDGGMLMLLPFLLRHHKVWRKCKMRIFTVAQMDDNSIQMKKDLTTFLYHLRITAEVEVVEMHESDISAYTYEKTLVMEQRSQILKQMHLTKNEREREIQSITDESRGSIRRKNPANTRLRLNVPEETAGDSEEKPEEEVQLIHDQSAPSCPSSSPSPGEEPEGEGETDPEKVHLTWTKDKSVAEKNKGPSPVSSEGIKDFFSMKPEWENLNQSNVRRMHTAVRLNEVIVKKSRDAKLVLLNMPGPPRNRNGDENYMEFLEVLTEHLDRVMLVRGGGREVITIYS
# KCNK9 block conf: confirmation of human KCNK9 potassium channel inhibitors; 4,900 tested, 43% active; inhibition, % at 10 µM; HEK293 KCNK9 cells, FluxOR thallium flux fluorescence; AID 492992; shares compounds with KCNK9 block;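 active = thallium signal inhibited by more than 5 SD of the compound-free buffer control wells, on both duplicate plates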;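 note: 0% = assay buffer control wells without compound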
# Kir2-1 spec: mouse Kir2.1 off-target activity of KCNK9 modulators; AID 492993; Kir2.1 cells, FluxOR thallium flux fluorescence; 4,900 tested, 4% active; shares compounds with KCNK9 block; inhibition, % at 10 µM;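 active = thallium signal drop more than 5 SD beyond the mean of the no-compound control wells, seen in both duplicate plates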;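 note: signal is fluorescence rise after thallium addition divided by baseline fluorescence; plate controls were assay buffer only for no effect and full block by chlorpromazine control for full effect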
# HEK293 Tl ctr: second counter-screen for KCNK9 modulators: effect in non-induced cells; non-induced KCNK9-HEK293, FluxOR thallium flux; AID 492997; inhibition, % at 10 µM; shares compounds with KCNK9 block; 4,900 tested, 40% active;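 active = thallium signal drop beyond 5 SD of the untreated control mean, on both duplicate plates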;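 note: plate controls were buffer only IC0 wells for no effect and SID17386958 at its maximal inhibitory level for full effect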
# * hit, by the source's call; i = inactive; . = no result given.
SMILES,KCNK9 block,KCNQ1 inh,KCNK3 inh,hERG rescue,KCNQ1 pot,KCC2 mod,KCNK9 block conf,Kir2-1 spec,HEK293 Tl ctr
O=C(NCc1ccc(N2CCCC2=O)cc1)c1ccc(F)cc1,i,i,i,-12,i,-0.31,.,.,.
CCOc1ccccc1OCCOCCOc1c(Cl)cccc1Cl,-9*,i,i,-8,i,1.2,i,i,38%*
CCOc1ccc(NC(=O)COC(=O)CC2CC3CCC2C3)cc1 (stereo not drawn),.,.,i,.,.,.,.,.,.
COc1cccc(CNC(=O)C(Cc2ccccc2)n2cccc2)c1 (stereo not drawn),i,i,i,-14,i,-2.7,i,i,i
CCCNC(=O)C12CCC(C)(c3nc4cc(C)c(C)cc4nc31)C2(C)C (stereo not drawn),i,i,i,-8,i,-0.3,i,i,i
O=C(COC(=O)c1cccc2ccccc12)Nc1cccnc1Cl,i,i,i,-4,i,-0.72,.,.,.
O=C(C[C@H]1C[C@H](C(=O)N2CCOCC2)[C@@]2(CCC3CCCC3)c3[nH]c4ccc(Cl)cc4c3CCN2C1=O)NCC12CC3CC(CC(C3)C1)C2,.,.,i,.,.,.,.,.,.
COc1ccc(OC)c(-c2csc(NC(=O)C3c4ccccc4Oc4ccccc43)n2)c1,-9.1*,i,i,-3,i,1.9,36%*,i,32%*
O=C(CCC1CCCC1)Nc1cc(C(F)(F)F)ccc1N1CCOCC1,i,i,i,-11,i,.,.,.,.
NS(=O)(=O)c1ccc(CCNC(=O)CNC(=O)c2ccccc2F)cc1,i,i,i,0,i,.,.,.,.
C[C@@H](C(=O)N=c1sc2ccccc2n1C)N1C(=O)C2CC=CCC2C1=O (stereo partly drawn),.,.,i,.,.,.,.,.,.
Cc1cccc(CSCCNC(=O)c2ccc(N(C)S(=O)(=O)c3ccccc3)cc2)c1,i,7*,i,-3,i,-0.49,i,i,i
CSc1ncc2[nH]c(C(O)c3ccccc3)nc2n1 (stereo not drawn),.,.,i,.,.,.,.,.,.
CCCN(CCC)S(=O)(=O)c1cccc(-c2csc(C)n2)c1,i,i,i,-17,i,-2.1,i,28%*,i
COc1ccc(C)cc1NC(=O)C(OC(=O)c1ccc(Cl)c(S(=O)(=O)N(C)c2ccccc2)c1)c1ccccc1 (stereo not drawn),-9.6*,i,-9.8*,-6,i,0.39,42%*,i,i
CCc1cccc(NC(=S)N2CCC(c3ccccc3)C2)c1 (stereo not drawn),i,i,i,-10,i,-1.4,i,i,i
Cc1cc(C(=O)Cn2nnc(-c3ccc(Cl)cc3)n2)c(C)n1-c1ccccc1,i,i,i,-19,i,0.68,i,i,i
CCCC(=O)OC(C(=O)Nc1cc(C(F)(F)F)ccc1Cl)c1ccccc1 (stereo not drawn),-13*,i,i,-12,i,-0.45,46%*,i,46%*
CCCN1C(=O)/C(=C\c2ccncc2)SC1=Nc1ccccc1,i,i,i,-12,i,-0.95,i,i,i
COC(=O)c1sccc1NC(=S)N1CC(C)CC(C)C1 (stereo not drawn),i,i,i,-1,i,0.016,i,i,28%*
Cc1ccc(C(=O)OCC(=O)N2CC(C)CC(C)C2)cc1S(=O)(=O)N1CCOCC1 (stereo not drawn),i,i,i,-9,i,.,.,.,.
NS(=O)(=O)c1ccc(NCc2cc(Cl)ccc2OCc2ccc(F)cc2)cc1,-13*,i,i,-7,i,-1.5,50%*,i,42%*
O=C(CSc1nc2ccccc2o1)Nc1ccccc1N1CCCCCC1,-11*,i,i,-15,i,-0.53,61%*,40%*,41%*
CC(=Nc1ccc(O)cc1)c1sc2ccccc2c1O,i,i,i,-1,i,-0.64,.,.,.
Brc1ccc(CNc2ccc3ncccc3c2)cc1,i,i,i,-4,i,.,.,.,.
SMILES,KCNK9 block,KCNQ1 inh,KCNK3 inh,hERG rescue,KCNQ1 pot,KCC2 mod,KCNK9 block conf,Kir2-1 spec,HEK293 Tl ctr
CCN1C[C@@H]2[C@@H]3C(=O)N(Cc4ccccc4)C(=O)[C@@H]3[C@](C)(C1=O)N2C(=O)c1ccc(Cl)cc1,.,.,i,.,.,.,.,.,.
Cc1ccc(S(=O)(=O)N2CCSCCSCCSCCSCC2)cc1,.,.,i,.,.,.,.,.,.
CCN1CCN(C(=S)Nc2sc(C)c(-c3ccccc3)c2C(=O)OC)CC1,i,6*,i,-6,i,.,i,i,i
O=C(OCc1nnc(-c2ccccc2)o1)C12CC3CC(CC(Br)(C3)C1)C2,i,i,i,-14,i,-0.21,i,i,i
Nc1c(-c2ccc(Cl)cc2)cnc2c(-c3ccccc3)cnn12,i,i,i,-5,i,.,.,.,.
CCCCNc1n[n+](C)c(-c2cccc(C)c2)s1,.,.,.,.,.,0.68,.,.,.
Fc1ccc(Sc2nc(-c3ccccc3)nnc2C(F)(F)F)cc1,i,i,i,-7,i,.,i,i,i
O=c1[nH]c(C(F)(F)F)nc2ccccc12,i,i,i,-4,i,0.41,.,.,.
NS(=O)(=O)c1ccc(S(=O)(=O)c2ccccc2)nc1,i,i,i,-5,i,.,.,.,.
Cc1cccc(C(=O)NCCC(=O)N2CCc3ccccc3C2)c1,.,.,i,.,.,.,.,.,.
Nc1ccc(C(=O)NCC2(c3ccccc3)CCCC2)cc1,i,i,i,-3,i,-0.57,.,.,.
c1ccc(-c2csc(NC3CCCCC3)n2)cc1,i,i,i,-6,i,.,i,i,i
C=CCn1c(C)cc(C(=O)CSc2nnc(-c3cccc(S(=O)(=O)N(CC)CC)c3)o2)c1C,i,i,i,-1,i,.,i,i,i
Cc1sc2nc(-c3cccnc3)nc(Cl)c2c1-c1ccccc1,i,i,i,-7,i,-0.59,i,i,i

# Bioassay records as filed in PubChem BioAssay.
